The source of these data is ChEMBL document CHEMBL2157862, “A novel spirocyclic tropanyl-Δ²-isoxazoline derivative enhances citalopram and paroxetine binding to serotonin transporters as well as serotonin uptake” (Bioorg Med Chem, 2012).

The source made the active and inactive calls. No cut-off for these calls is given here.

One may read the IC50 as the concentration needed to halve the response being measured. Low values mean greater potency in that assay, high ones weaker potency in that assay.

Experiment [1] concerns the target Sodium-dependent serotonin transporter (Rattus norvegicus) (UniProt P31652). Kind of experiment: Displacement of [3H]-citalopram from SERT in rat cortical membranes at 10 uM after 60 mins. It counts as cell membranes. As to conditions: Membrane. A digest of the protocol: (§1)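 Frozen rat cortical membranes (washed pellets) in 50 mM Tris-HCl pH 7.4 with 120 mM NaCl and 5 mM KCl, incubated with [3H]citalopram with or without compound. Nonspecific binding defined with 10 µM (S)-citalopram. Bound radioactivity measured by filtration and scintillation counting. Mean ± S.E.M. of replicates; Student's t test vs vehicle.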

The target is the same in experiment [2]. As to the kind of experiment: Increase of [3H]-citalopram binding to SERT in rat cortical membranes at 10 uM after 60 mins. It counts as cell membranes. The note with it: Membrane. A digest of the protocol: as §1
Experiment [3] shares this target. As to the kind of experiment: Increase of SERT-mediated [3H]-5HT uptake in rat brain cortex synaptosomes at 10 uM after 7 mins by scintillation counting. It is filed as subcellular. A digest of the protocol: (§2)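 Rat cortex P2 synaptosomes from 0.32 M sucrose homogenate, resuspended in HEPES-buffered saline pH 7.4 with glucose, ascorbate and pargyline. Aliquots equal to 3 mg tissue preincubated 7 min at 35 °C with compound. Uptake then ran 5 min after adding 100 nM [3H]5-HT, stopped by filtration, and counted by scintillation. Nonspecific uptake defined with 10 µM (S)-citalopram.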

The target is the same in experiment [4]. As to the kind of experiment: Increase of [3H]-citalopram binding to SERT in rat cortical membranes after 60 mins. As to conditions: Membrane. It is filed as cell membranes. The method, boiled down: as §1
For experiment [5] the target is unchanged. As to the kind of experiment: Increase of SERT-mediated [3H]-5HT uptake in rat brain cortex synaptosomes after 7 mins by scintillation counting. It counts as subcellular. The method, boiled down:
as §2

Experiment [6] shares this target. As to the kind of experiment: Increase of [3H]-citalopram binding to SERT in rat cortical membranes at 10 to 30 uM after 60 mins. The note with it: Membrane. It counts as cell membranes. The method, boiled down:
as §1

Experiment [7] shares this target. Kind of experiment: Increase of SERT-mediated [3H]-5HT uptake in rat brain cortex synaptosomes at 10 to 30 uM after 7 mins by scintillation counting. It is filed as subcellular. The method, boiled down:
as §2

For experiment [8] the target is unchanged. As to the kind of experiment: Increase of [3H]paroxetine binding to SERT in rat cortical membranes at 10 uM after 60 mins. It is filed as cell membranes. The note with it: Membrane. The method, boiled down: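 Saturation binding in rat cortical membranes (Tris-HCl 50 mM pH 7.4, 120 mM NaCl, 5 mM KCl) at varied [3H]paroxetine concentrations, with or without 10 µM compound. Specific binding by scintillation counting. Mean ± SD of 4 replicates. One-site hyperbola fit gave Bmax and Kd.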

Experiment [9] deals with Sodium-dependent dopamine transporter (Rattus norvegicus, UniProt P23977). As to the kind of experiment: Displacement of [3H]-WIN35428 from DAT in rat striatal membranes after 90 mins. It counts as cell membranes, Membrane. A digest of the protocol: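 Frozen rat striatal membranes in 50 mM Tris-HCl pH 7.4 with 120 mM NaCl and 5 mM KCl, incubated 90 min at 4 °C with 2 nM [3H]WIN 35,428. Nonspecific binding defined with 3 µM nomifensine. Stopped by rapid filtration on albumin-presoaked GF/B filters, then scintillation counting.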
Chain of Sodium-dependent dopamine transporter (P23977 whole entry): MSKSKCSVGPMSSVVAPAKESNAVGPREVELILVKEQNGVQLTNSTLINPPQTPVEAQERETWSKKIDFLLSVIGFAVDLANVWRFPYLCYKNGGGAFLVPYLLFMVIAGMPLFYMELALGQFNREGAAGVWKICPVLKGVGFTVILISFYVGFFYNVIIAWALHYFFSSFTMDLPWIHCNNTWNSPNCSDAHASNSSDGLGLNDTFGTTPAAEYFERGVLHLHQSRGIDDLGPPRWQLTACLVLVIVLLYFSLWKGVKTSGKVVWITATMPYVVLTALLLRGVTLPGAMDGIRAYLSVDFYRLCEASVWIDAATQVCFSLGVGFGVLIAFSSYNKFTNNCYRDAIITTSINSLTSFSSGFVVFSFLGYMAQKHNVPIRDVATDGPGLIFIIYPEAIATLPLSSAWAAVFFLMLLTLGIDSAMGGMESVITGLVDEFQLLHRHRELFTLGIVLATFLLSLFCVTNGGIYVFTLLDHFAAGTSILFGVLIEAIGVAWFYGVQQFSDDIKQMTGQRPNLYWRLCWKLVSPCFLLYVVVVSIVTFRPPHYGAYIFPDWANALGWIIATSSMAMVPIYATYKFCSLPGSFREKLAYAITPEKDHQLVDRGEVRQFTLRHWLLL
In general terms: Loss of bound radioactivity is the signal in a displacement assay; it reports binding, not function.

The target of experiment [10] is Sodium-dependent serotonin transporter (Rattus norvegicus, UniProt P31652). Kind of experiment: Displacement of [3H]-citalopram from SERT in rat cortical membranes after 60 mins. It counts as cell membranes, Membrane. A digest of the protocol:
as §1

The target of experiment [11] is Sodium-dependent serotonin transporter (Rattus norvegicus) (UniProt P31652). Kind of experiment: Increase of [3H]-citalopram binding to SERT in rat cortical membranes at 3 to 30 uM after 60 mins. As to conditions: Membrane. It is filed as cell membranes. The method, boiled down:
as §1

For experiment [12] the target is unchanged. Kind of experiment: Increase of SERT-mediated [3H]-5HT uptake in rat brain cortex synaptosomes at 3 to 100 uM after 7 mins by scintillation counting. It counts as subcellular. A digest of the protocol: as §2

Chain of Sodium-dependent serotonin transporter (Rattus norvegicus) (P31652 whole entry): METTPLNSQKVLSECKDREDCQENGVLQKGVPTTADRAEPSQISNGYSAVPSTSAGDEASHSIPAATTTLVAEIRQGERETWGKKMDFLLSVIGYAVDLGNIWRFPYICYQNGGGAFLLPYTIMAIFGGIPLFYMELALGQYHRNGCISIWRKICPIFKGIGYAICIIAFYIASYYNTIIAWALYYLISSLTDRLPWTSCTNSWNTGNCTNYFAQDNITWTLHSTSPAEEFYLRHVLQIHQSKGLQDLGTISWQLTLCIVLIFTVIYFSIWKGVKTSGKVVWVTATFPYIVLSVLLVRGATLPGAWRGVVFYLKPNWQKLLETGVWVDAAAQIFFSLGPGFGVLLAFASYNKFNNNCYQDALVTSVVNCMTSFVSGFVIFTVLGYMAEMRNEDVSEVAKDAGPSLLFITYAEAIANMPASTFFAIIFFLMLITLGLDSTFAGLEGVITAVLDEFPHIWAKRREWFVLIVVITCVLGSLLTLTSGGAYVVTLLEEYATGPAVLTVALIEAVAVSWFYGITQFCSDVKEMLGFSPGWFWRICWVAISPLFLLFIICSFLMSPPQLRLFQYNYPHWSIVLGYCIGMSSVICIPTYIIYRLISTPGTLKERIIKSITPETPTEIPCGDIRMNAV
Chain of Sodium-dependent serotonin transporter (P31652 whole entry): as above

For `C#CCOC1=NO[C@]2(C1)C[C@H]1CC[C@@H](C2)N1`, the inhibition result in [1] was “inactive”.

Consider `CCOC(=O)C1=NO[C@]2(C1)C[C@H]1CC[C@@H](C2)N1C`, for which the inhibition entry in [1] was “inactive”. The same measure, in the same setting: with `CN1[C@@H]2CC[C@H]1C[C@@]1(CC(CO)=NO1)C2` the entry was “inactive”; with `COC1=NO[C@]2(C1)C[C@H]1CC[C@@H](C2)N1`, “inactive”; with `CN1[C@@H]2CC[C@H]1C[C@@]1(CC(OCc3ccccc3)=NO1)C2`, “inactive”. The same measure, in the same setting: with `C#CCOC1=NO[C@]2(C1)C[C@H]1CC[C@@H](C2)N1C` the entry was “inactive”. As for `COC1=NO[C@]2(C1)C[C@H]1CC[C@@H](C2)N1C`, the inhibition entry in [1] is “inactive”. The Activity in experiment [2] was 25%; in experiment [3], 30%; in experiment [4] it was “Dose-dependent effect”; in [5], “Dose-dependent effect”. Moreover, the result in experiment [6], in experiment [7] and in experiment [8] was Active.

Take `CN1O[C@]2(CC1=O)C[C@H]1CC[C@@H](C2)N1C`: the inhibition result in experiment [1] was “inactive”. In [4], the outcome was inactive. Compound `CCOC1=NO[C@]2(C1)C[C@H]1CC[C@@H](C2)N1` yielded an IC50 in [9] of 5 µM. For the same compound, the inhibition entry in [1] was “inactive”.

For `O=C1C[C@]2(C[C@H]3CC[C@@H](C2)N3)ON1`, the IC50 in experiment [9] was 5 µM. Also, in experiment [1], the inhibition entry is “inactive”. As to `CN1[C@@H]2CC[C@H]1C[C@@]1(CC(=O)NO1)C2`, the inhibition entry in [1] was “inactive”.

For the compound `CCOC1=NO[C@]2(C1)C[C@H]1CC[C@@H](C2)[N+]1(C)C`, the IC50 in [9] came out at 5 µM. For the same compound, the inhibition entry in experiment [1] is “inactive”. Compound `c1ccc(COC2=NO[C@]3(C2)C[C@H]2CC[C@@H](C3)N2)cc1` registered an IC50 in experiment [9] of 5 µM. In addition, the inhibition result in [1] is “inactive”. For `CN1[C@@H]2CC[C@H]1C[C@@]1(CC(Br)=NO1)C2`, the inhibition result in experiment [1] was “inactive”. Regarding `CCOC(=O)C1=NO[C@]2(C1)C[C@H]1CC[C@@H](C2)[N+]1(C)C`, in [1], the inhibition result was “inactive”. The same measure, in the same setting: with `COC1=NO[C@]2(C1)C[C@H]1CC[C@@H](C2)[N+]1(C)C` the entry was “inactive”.

In [10], `CN1O[C@]2(CC1=O)C[C@H]1CC[C@@H](C2)N1` had an IC50 of 5 µM.

Turning to `C[N+]1(C)[C@@H]2CC[C@H]1C[C@@]1(CC(OCc3ccccc3)=NO1)C2`, the inhibition result in experiment [1] was “inactive”. Consider `C#CCOC1=NO[C@]2(C1)C[C@H]1CC[C@@H](C2)[N+]1(C)C`, for which, in experiment [1], the inhibition result is “inactive”. `BrC1=NO[C@]2(C1)C[C@H]1CC[C@@H](C2)N1`: the inhibition entry in [1] is “inactive”.

As to `C[N+]1(C)[C@@H]2CC[C@H]1C[C@@]1(CC(Br)=NO1)C2`, the inhibition result in [1] is “inactive”. Turning to `C[N+]1(C)[C@@H]2CC[C@H]1C[C@@]1(CC(CO)=NO1)C2`, the inhibition result in experiment [1] is “inactive”. On to `CCOC1=NO[C@]2(C1)C[C@H]1CC[C@@H](C2)N1C`, for which, in experiment [9], the IC50 was found to be 5 µM. Also, the inhibition entry in experiment [1] was “inactive”. The same compound showed an Activity in experiment [2] of 11%. Moreover, the result in [11] and in experiment [12] was Active.
